{
  "source": "paper PMC7502546",
  "about": "(ACS chemical biology, 2020)",
  "key": {"[1]": {"tested_on": "Cav1.3 calcium channels in adult SN dopaminergic (DA) neurons", "assay": "Voltage clamp of acutely isolated SN dopaminergic neurons from WT mice", "format": "cell-based", "method_in_brief": "(§1)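 SN dopaminergic neurons were acutely isolated from brain slices of young adult (P25) wild-type or CaV1.3 ([…]) knockout mice. Whole-cell voltage clamp used Ba2+ as charge carrier, with voltage ramps from −70 mV to +30 mV. Test compound was applied at 5 μM and 50 μM on wild-type cells and 50 μM on knockout cells. Maximum calcium permeability was compared by Mann-Whitney test.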"}, "[2]": {"target": "CaV1.2-V1063M+I1183V (Oryctolagus cuniculus, UniProt P15381, I1183V/V1063M)", "assay": "Whole-cell patch clamp, CaV1.2-V1063M+I1183V channels", "format": "cell-based, rabbit", "settings": "read-out: percent inhibition of evoked currents"}, "[3]": {"target": "CaV1.3-V1198I (Rattus norvegicus, UniProt P27732, V1198I)", "assay": "Whole-cell patch clamp, CaV1.3-V1198I channels", "format": "cell-based", "settings": "read-out: percent inhibition of evoked currents", "method_in_brief": "(§2)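 Rat α1D (wild type or point mutants made by site-directed mutagenesis, sequence-verified) was transiently co-transfected with CaVβ3 and CaVα2δ-1 at 1:1:1 into tsA201 cells, with 1/40 (w/w) GFP. GFP-positive cells were whole-cell clamped 48 h later at 22–25 °C. External solution held 10 mM BaCl2 (pH 7.4); internal was NMG-based with 5 mM BAPTA. DMSO stocks were diluted into barium solution and perfused. Median percent inhibition was reported.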"}, "[4]": {"target": "CaV1.2-V1063L (Oryctolagus cuniculus, UniProt P15381, V1063L)", "assay": "Whole-cell patch clamp, CaV1.2-V1063L channels", "format": "cell-based, rabbit", "settings": "read-out: percent inhibition of evoked currents (median)"}, "[5]": {"tested_on": "CaV1.3-M1078I", "assay": "Whole-cell patch clamp, CaV1.3-M1078I channels", "format": "cell-based, rat", "method_in_brief": "as §2"}, "[6]": {"target": "CaV1.3-M1078L (Rattus norvegicus, UniProt P27732, M1078L)", "sequence (P27732 whole entry M1078L)": "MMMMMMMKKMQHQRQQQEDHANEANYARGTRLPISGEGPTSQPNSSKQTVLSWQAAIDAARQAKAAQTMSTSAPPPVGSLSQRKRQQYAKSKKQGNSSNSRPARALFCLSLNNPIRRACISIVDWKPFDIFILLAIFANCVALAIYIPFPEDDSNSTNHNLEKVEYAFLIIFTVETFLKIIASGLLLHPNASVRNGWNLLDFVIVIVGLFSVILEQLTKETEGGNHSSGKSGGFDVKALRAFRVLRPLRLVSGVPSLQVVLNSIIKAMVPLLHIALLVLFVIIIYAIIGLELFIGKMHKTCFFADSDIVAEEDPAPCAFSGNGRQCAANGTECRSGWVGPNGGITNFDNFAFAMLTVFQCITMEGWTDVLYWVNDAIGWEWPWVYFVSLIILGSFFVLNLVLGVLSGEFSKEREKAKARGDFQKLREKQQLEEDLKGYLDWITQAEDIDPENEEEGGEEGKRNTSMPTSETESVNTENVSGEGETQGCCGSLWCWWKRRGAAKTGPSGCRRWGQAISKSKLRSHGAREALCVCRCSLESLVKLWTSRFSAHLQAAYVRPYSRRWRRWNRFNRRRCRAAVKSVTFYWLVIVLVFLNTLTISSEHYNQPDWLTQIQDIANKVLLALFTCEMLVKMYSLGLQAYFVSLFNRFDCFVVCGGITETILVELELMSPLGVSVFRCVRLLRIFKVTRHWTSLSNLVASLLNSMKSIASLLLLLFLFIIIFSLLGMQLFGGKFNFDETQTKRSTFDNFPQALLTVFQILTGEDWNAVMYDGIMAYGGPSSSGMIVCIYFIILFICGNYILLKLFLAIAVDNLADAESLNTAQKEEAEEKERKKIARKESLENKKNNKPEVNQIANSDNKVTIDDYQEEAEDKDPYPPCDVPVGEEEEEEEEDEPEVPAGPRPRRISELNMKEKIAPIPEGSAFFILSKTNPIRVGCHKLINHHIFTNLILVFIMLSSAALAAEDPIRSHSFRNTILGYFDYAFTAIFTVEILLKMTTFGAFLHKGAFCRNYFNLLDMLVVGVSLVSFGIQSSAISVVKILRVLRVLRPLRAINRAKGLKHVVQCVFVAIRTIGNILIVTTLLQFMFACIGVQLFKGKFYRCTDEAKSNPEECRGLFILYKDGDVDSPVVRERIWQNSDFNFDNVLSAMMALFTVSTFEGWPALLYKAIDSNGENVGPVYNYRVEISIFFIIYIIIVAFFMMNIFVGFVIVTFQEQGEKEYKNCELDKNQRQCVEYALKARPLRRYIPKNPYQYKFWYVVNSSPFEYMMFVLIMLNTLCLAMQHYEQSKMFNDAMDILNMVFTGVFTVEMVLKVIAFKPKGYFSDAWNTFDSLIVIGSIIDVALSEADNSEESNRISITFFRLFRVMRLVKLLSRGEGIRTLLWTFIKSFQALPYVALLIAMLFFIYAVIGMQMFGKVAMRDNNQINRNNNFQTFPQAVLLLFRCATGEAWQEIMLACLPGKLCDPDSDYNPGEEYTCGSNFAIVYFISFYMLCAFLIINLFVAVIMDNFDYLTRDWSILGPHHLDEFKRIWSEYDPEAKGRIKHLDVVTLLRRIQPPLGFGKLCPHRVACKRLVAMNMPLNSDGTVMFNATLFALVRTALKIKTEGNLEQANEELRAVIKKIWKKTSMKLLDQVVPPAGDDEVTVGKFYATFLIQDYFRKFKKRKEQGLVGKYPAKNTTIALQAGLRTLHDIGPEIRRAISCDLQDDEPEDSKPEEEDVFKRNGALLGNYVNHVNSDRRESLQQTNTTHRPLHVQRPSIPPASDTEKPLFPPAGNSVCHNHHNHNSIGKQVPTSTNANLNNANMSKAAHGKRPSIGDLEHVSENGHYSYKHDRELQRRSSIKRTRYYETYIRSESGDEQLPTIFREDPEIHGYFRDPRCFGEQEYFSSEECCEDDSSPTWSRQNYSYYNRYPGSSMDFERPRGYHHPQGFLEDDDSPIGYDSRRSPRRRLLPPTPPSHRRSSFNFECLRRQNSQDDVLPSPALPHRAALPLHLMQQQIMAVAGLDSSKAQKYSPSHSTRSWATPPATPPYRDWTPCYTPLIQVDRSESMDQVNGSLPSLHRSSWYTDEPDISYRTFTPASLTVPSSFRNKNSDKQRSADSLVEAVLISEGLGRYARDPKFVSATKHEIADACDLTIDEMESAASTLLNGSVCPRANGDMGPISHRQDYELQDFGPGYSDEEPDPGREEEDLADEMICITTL", "sequence (P54287 whole entry partner)": "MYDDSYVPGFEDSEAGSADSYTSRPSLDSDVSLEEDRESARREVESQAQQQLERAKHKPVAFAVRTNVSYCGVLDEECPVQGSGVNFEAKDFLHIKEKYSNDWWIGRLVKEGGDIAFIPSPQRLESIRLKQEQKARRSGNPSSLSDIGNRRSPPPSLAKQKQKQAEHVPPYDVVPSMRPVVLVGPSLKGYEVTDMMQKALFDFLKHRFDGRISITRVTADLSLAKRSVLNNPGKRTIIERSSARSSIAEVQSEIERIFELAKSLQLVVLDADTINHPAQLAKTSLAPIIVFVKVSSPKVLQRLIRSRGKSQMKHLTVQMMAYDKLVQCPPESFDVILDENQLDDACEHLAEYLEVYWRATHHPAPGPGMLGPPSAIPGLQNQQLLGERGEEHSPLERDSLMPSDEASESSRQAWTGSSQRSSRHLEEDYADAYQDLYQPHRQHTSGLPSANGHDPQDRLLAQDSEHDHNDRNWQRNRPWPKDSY", "sequence (P54290 25-1091 partner)": "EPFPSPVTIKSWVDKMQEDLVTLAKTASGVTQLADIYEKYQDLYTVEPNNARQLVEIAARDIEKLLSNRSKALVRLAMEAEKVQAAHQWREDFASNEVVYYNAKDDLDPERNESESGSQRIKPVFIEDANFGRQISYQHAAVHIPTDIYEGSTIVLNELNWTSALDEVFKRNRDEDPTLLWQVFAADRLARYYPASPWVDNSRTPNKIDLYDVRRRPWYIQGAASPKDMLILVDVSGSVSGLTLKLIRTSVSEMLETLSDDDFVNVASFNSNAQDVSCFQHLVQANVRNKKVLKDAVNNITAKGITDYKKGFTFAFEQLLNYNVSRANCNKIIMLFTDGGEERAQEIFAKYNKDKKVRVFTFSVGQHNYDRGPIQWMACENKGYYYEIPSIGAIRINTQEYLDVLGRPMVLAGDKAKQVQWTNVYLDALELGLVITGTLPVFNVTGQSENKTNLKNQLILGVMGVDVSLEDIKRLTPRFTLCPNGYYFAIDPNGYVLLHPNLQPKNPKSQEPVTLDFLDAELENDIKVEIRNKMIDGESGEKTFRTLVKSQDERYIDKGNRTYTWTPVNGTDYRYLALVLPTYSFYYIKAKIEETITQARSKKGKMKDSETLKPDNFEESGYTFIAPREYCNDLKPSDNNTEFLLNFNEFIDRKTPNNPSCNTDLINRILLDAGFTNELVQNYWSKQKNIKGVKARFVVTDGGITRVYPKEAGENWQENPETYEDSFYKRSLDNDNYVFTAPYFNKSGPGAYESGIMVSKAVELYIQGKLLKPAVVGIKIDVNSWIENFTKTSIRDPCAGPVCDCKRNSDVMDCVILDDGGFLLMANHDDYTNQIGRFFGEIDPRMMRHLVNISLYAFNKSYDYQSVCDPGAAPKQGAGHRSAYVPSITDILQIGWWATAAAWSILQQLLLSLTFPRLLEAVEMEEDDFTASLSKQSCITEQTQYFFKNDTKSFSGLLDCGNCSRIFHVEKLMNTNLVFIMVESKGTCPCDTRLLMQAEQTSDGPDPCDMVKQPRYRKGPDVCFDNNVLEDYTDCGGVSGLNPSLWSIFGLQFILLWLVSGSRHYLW", "assay": "Whole-cell patch clamp, CaV1.3-M1078L channels", "format": "cell-based", "settings": "read-out: percent inhibition of evoked currents (median)", "method_in_brief": "as §2"}, "[7]": {"target": "CaV1.3 LTCCs (Rattus norvegicus, UniProt P27732)", "sequence (P27732 921-1530 limits assumed)": "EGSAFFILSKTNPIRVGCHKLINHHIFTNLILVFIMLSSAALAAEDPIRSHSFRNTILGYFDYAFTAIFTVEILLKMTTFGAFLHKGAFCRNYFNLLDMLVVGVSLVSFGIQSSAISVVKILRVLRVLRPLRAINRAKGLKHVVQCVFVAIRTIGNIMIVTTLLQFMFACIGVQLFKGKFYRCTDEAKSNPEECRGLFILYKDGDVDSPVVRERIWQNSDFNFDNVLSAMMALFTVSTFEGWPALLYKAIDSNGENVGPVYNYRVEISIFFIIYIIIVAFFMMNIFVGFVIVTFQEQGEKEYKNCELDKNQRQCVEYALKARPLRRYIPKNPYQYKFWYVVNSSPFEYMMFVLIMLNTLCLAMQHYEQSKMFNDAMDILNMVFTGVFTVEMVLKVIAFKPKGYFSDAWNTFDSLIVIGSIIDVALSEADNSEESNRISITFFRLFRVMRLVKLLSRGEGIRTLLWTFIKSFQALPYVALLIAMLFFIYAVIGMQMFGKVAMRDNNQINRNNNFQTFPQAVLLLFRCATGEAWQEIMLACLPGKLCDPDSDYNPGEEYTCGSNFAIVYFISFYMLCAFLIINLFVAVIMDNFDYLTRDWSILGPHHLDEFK", "assay": "Equilibrium binding / displacement of 3H2-SKP004D11 in HEK293 membranes", "method_in_brief": "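Membranes came from HEK-293 cells stably expressing CaV1.3 α1D/β3/α2δ-1. They were washed in 40 mM HEPES, 100 mM NaCl, pH 8.0, homogenized on ice, and pelleted three times at 100,000 × g, 4 °C. Each reaction held 3.0 nM tritiated pyrimidinetrione ligand, 0.1–0.4 mg/mL protein, and unlabeled competitor, incubated 90 min at room temperature. Samples were filtered on GF/C and scintillation counted. Nonspecific binding used a saturating cold ligand. Ki came from a Langmuir fit plus Cheng-Prusoff; Kd came from a Scatchard plot (n = 4).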"}, "[8]": {"target": "CaV1.2 (wild-type) (Oryctolagus cuniculus, UniProt P15381)", "assay": "Whole-cell patch clamp, wild-type CaV1.2 channels", "format": "cell-based, rabbit", "settings": "rabbit, pH 7.4"}, "[9]": {"target": "CaV1.2-I1183V (Oryctolagus cuniculus, UniProt P15381, I1183V)", "assay": "Whole-cell patch clamp, CaV1.2-I1183V channels", "format": "cell-based, rabbit", "settings": "read-out: percent inhibition of evoked currents"}, "[10]": {"target": "CaV1.2-V1063M (Oryctolagus cuniculus, UniProt P15381, V1063M)", "assay": "Whole-cell patch clamp, CaV1.2-V1063M channels", "format": "cell-based, rabbit", "settings": "read-out: percent inhibition of evoked currents (median)"}, "[11]": {"tested_on": "SN dopaminergic neuron from an adult Cav1.3-KO mouse", "assay": "Voltage clamp of SN dopaminergic neurons from Cav1.3-KO mouse", "format": "cell-based", "settings": "cp-PYT 50 μM; CaV1.3 knockout mouse", "method_in_brief": "as §1"}, "[12]": {"tested_on": "CaV1.3-T1081Y", "assay": "Whole-cell patch clamp, CaV1.3-T1081Y channels", "format": "cell-based, rat", "method_in_brief": "as §2"}, "[13]": {"tested_on": "SN dopaminergic neurons", "assay": "mito-roGFP mitochondrial oxidant stress in ex vivo brain slices", "format": "cell-based, mouse"}, "[14]": {"target": "CaV1.2-V1063I (Oryctolagus cuniculus, UniProt P15381, V1063I)", "assay": "Whole-cell patch clamp, CaV1.2-V1063I channels", "format": "cell-based, rabbit", "settings": "read-out: percent inhibition of evoked currents (median)"}, "[15]": {"tested_on": "SN dopaminergic neurons", "format": "cell-based, mice", "settings": "cp-PYT 50 μM; ex vivo brain slice", "method_in_brief": "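Ex vivo brain slices from young adult mice were used. SN dopaminergic neurons were whole-cell patched and filled through the pipette with Alexa568 (20 μM) and Fluo-4 (200 μM). Two-photon laser scanning microscopy imaged Ca2+ along a dendrite while somatic voltage was recorded, before and after test compound application. Fluo-4 fluorescence was normalized to baseline (F0).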"}, "[16]": {"tested_on": "CaV1.3 channels", "settings": "micromolar concentrations; cited from earlier work"}, "[17]": {"tested_on": "CaV1.3 channels", "settings": "magnitude and selectivity dependent on auxiliary β subunit; cited from earlier work"}, "[18]": {"target": "CaV1.2-V1063K (Oryctolagus cuniculus, UniProt P15381, V1063K)", "assay": "Whole-cell patch clamp, CaV1.2-V1063K channels", "format": "cell-based, rabbit"}, "[19]": {"tested_on": "CaV1.3 channels over CaV1.2 channels", "settings": "cited from earlier work"}, "[20]": {"tested_on": "CaV1.3-M1078V", "assay": "Whole-cell patch clamp, CaV1.3-M1078V channels", "format": "cell-based, rat", "settings": "for percent inhibition of evoked currents (median): CaV1.3-M1078V", "method_in_brief": "as §2"}, "[21]": {"settings": "rodents; cited from earlier work"}, "[22]": {"tested_on": "CaV1.3", "format": "cell-based, rat", "settings": "for percent inhibition of evoked currents (median): wild-type CaV1.3, step −80 mV to 0 mV; for percentage inhibition of CaV1.3 peak currents (median): test step to 0 mV", "method_in_brief": "as §2"}, "[23]": {"target": "CaV1.3-M1078K (Rattus norvegicus, UniProt P27732, M1078K)", "sequence (P27732 whole entry M1078K)": "as the sequence (P27732 whole entry M1078L) above, with L1078K counted along it", "sequence (P54287 whole entry partner)": "as the sequence (P54287 whole entry partner) above", "sequence (P54290 25-1091 partner)": "as the sequence (P54290 25-1091 partner) above", "assay": "Whole-cell patch clamp, CaV1.3-M1078K channels", "format": "cell-based", "settings": "read-out: percent inhibition of evoked currents (median)", "method_in_brief": "as §2"}, "[24]": {"target": "CaV1.2 (Oryctolagus cuniculus, UniProt P15381)", "assay": "Whole-cell patch clamp, wild-type CaV1.2 channels", "format": "cell-based, rabbit", "settings": "read-out: percent inhibition of evoked currents (median)"}},
  "note": "pKi: −log10 of the molar value. Read-outs that look alike come from different tables or passages of the source.",
  "data": [
    {"smiles": "O=C1CC(=O)N(C2CCCC2)C(=O)N1CCc1cccc(Cl)c1", "note": "[cp-PYT, 1-(3-chlorophenethyl)-3-cyclopentylpyrimidine-2,4,6-trione]", "values": [
      {"measurement": "inhibition of whole cell Ba2+ currents", "setting": "[1]; cp-PYT 5 μM, voltage ramps −70 mV to +30 mV, WT mice", "result": "modest inhibition"},
      {"measurement": "inhibition of whole cell Ba2+ currents", "setting": "[1]; cp-PYT 50 μM, WT mouse", "result": "inhibition"},
      {"measurement": "inhibition at 100 µM", "setting": "[2]", "result": 32, "unit": "%"},
      {"measurement": "inhibition at 100 µM", "setting": "[3]", "result": 45, "unit": "%"},
      {"measurement": "inhibition at 100 µM", "setting": "[4]", "result": 35, "unit": "%"},
      {"measurement": "percent inhibition of evoked currents (median)", "setting": "[5]; 100 μM cp-PYT", "result": 37, "unit": "%"},
      {"measurement": "inhibition at 100 µM", "setting": "[6]", "result": 31, "unit": "%"},
      {"measurement": "displacement of tritiated D11 binding", "setting": "[7]; equilibrium membrane binding", "result": "displaced"},
      {"measurement": "inhibition at 100 µM", "setting": "[8]", "result": 21, "unit": "%"},
      {"measurement": "inhibition at 100 µM", "setting": "[9]", "result": 12, "unit": "%"},
      {"measurement": "inhibition at 100 µM", "setting": "[10]", "result": 47, "unit": "%"},
      {"measurement": "effect on whole cell Ba2+ currents", "setting": "[11]", "result": "no effect"},
      {"measurement": "percent inhibition of evoked currents (median)", "setting": "[12]; 100 μM cp-PYT", "result": 2, "unit": "%"},
      {"measurement": "mitochondrial oxidant stress", "setting": "[13]; cp-PYT 50 μM bath application", "result": "significantly diminished"},
      {"measurement": "inhibition at 100 µM", "setting": "[14]", "result": 48, "unit": "%"},
      {"measurement": "dendritic Ca2+ oscillations", "setting": "[15]", "result": "significantly reduced"},
      {"measurement": "effect on pacemaking", "setting": "[15]", "result": "no effect"},
      {"measurement": "deactivation of tail currents", "setting": "[16]", "result": "slowed"},
      {"measurement": "inhibition of CaV1.3 channels", "setting": "[17]", "result": "did inhibit"},
      {"measurement": "inhibition at 100 µM", "setting": "[18]; read-out: percent inhibition of evoked currents", "result": 40, "unit": "%"},
      {"measurement": "selectivity for inhibition of CaV1.3 channels over CaV1.2 channels", "setting": "[19]", "result": "highly selective"},
      {"measurement": "percent inhibition of evoked currents (median)", "setting": "[20]; 100 μM cp-PYT", "result": 4, "unit": "%"},
      {"measurement": "tail currents in M1078V mutant channels", "setting": "[20]; cp-PYT (100 μM) in text", "result": "slowing of tail currents persisted"},
      {"measurement": "reinstatement of alcohol- and cocaine-seeking", "setting": "[21]", "result": "disrupt"},
      {"measurement": "percent inhibition of evoked currents (median)", "setting": "[22]; 100 μM cp-PYT", "result": 60, "unit": "%"},
      {"measurement": "percentage inhibition of CaV1.3 peak currents (median)", "setting": "[22]; cp-PYT 10 μM, VH −50 mV", "result": 46, "unit": "%"},
      {"measurement": "percentage inhibition of CaV1.3 peak currents (median)", "setting": "[22]; cp-PYT 10 μM, VH −80 mV", "result": 26, "unit": "%"},
      {"measurement": "tail current kinetics / channel deactivation rates", "setting": "[22]; cp-PYT 10 μM, step back to −80 mV", "result": "did not alter"},
      {"measurement": "tail current kinetics", "setting": "[22]; cp-PYT 50 μM, step back to −80 mV", "result": "slowed"},
      {"measurement": "inhibition at 100 µM", "setting": "[23]", "result": 58, "unit": "%"}
    ]},
    {"smiles": "COC(=O)C1=C(C)NC(C)=C(C(=O)OC(C)C)C1c1cccc2nonc12", "note": "(centres unmarked) [isradipine, reference compound]", "values": [
      {"measurement": "inhibition at 5 µM", "setting": "[2]", "result": 93, "unit": "%"},
      {"measurement": "inhibition at 5 µM", "setting": "[3]", "result": 94, "unit": "%"},
      {"measurement": "inhibition at 5 µM", "setting": "[4]", "result": 95, "unit": "%"},
      {"measurement": "percent inhibition of evoked currents (median)", "setting": "[5]; 5 μM isradipine", "result": 85, "unit": "%"},
      {"measurement": "inhibition at 5 µM", "setting": "[6]", "result": 69, "unit": "%"},
      {"measurement": "pKi", "setting": "[7]", "result": 7.17},
      {"measurement": "fraction of 3H2-D11 binding not displaced", "setting": "[7]; displacement by isradipine", "result": "~ 20%"},
      {"measurement": "inhibition at 5 µM", "setting": "[24]", "result": 78, "unit": "%"},
      {"measurement": "inhibition at 5 µM", "setting": "[9]", "result": 95, "unit": "%"},
      {"measurement": "inhibition at 5 µM", "setting": "[10]", "result": 92, "unit": "%"},
      {"measurement": "percent inhibition of evoked currents (median)", "setting": "[12]; 5 μM isradipine", "result": 1, "unit": "%"},
      {"measurement": "mitochondrial oxidant stress", "setting": "[13]; isradipine 1 μM", "result": "diminished"},
      {"measurement": "inhibition at 5 µM", "setting": "[14]", "result": 91, "unit": "%"},
      {"measurement": "inhibition at 5 µM", "setting": "[18]; read-out: percent inhibition of evoked currents (median)", "result": 72, "unit": "%"},
      {"measurement": "percent inhibition of evoked currents (median)", "setting": "[20]; 5 μM isradipine", "result": 78, "unit": "%"},
      {"measurement": "reinstatement of alcohol- and cocaine-seeking", "setting": "[21]", "result": "disrupt"},
      {"measurement": "percent inhibition of evoked currents (median)", "setting": "[22]; 5 μM isradipine", "result": 90, "unit": "%"},
      {"measurement": "percentage inhibition of CaV1.3 peak currents (median)", "setting": "[22]; isradipine 100 nM (Fig. 4a legend), VH −50 mV", "result": 92, "unit": "%"},
      {"measurement": "percentage inhibition of CaV1.3 peak currents (median)", "setting": "[22]; isradipine 100 nM (Fig. 4a legend), VH −80 mV", "result": 43, "unit": "%"},
      {"measurement": "inhibition at 5 µM", "setting": "[23]", "result": 88, "unit": "%"}
    ]}
  ]
}
